Laboratory results: ChEMBL document CHEMBL3525991, “Metabolic transformation of antitumor acridinone C-1305 but not C-1311 via selective cellular expression of UGT1A10 increases cytotoxic response: implications for clinical use” (Drug Metab Dispos, 2013)
The source made the active and inactive calls. The calls are words filed in the database; no cut-off is given here.

Key:
[1] = biological target: T1, UDP-glucuronosyltransferase 2B4 (Homo sapiens, UniProt P06133); test: Drug metabolism in human KB3 cells overexpressing human UGT2B4 assessed as enzyme-mediated metabolites formation at 30 uM for 24 to 72 hrs by HPLC analysis; assay type: ADME, cell-based; details: kb3, 30 µM
T1 sequence (P06133 whole entry): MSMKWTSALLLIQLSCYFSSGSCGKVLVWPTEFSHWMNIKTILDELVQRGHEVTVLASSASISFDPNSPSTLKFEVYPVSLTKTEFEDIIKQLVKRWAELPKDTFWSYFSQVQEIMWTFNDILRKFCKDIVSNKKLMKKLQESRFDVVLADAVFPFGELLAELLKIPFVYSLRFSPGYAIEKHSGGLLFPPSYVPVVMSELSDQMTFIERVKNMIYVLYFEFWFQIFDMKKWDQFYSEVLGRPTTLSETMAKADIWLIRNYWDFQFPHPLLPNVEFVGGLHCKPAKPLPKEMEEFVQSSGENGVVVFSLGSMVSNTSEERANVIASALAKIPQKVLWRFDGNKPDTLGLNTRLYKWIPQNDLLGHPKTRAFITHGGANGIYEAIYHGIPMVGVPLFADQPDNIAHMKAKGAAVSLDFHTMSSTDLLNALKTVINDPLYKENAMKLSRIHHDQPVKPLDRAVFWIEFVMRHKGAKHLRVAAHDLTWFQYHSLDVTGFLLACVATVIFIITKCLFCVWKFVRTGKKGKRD
Summary of the method: (§1)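 Untransfected KB-3, or cells electroporated 24 h earlier with UGT1A10 or UGT2B4 plasmid, grown to 80% confluence and treated with 30 μM drug for 24, 48 or 72 h. Cells plus medium collected, washed, sonicated in ice-cold 60% methanol. Reverse-phase HPLC at 1 ml/min in 50 mM ammonium formate pH 3.2, with a 15–80% methanol gradient over 25 min, then to 100%. Positive-ion ESI-MS.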

[2] = Cell cycle arrest in human KB3 cells overexpressing human UGT1A10 assessed as distribution at subG1 DNA content at 3 uM after 24 hrs by propidium iodide staining-based FACS flow cytometric analysis (reference value: 3.4%); assay type: functional; details: in the assay text read “72 hrs” for “24 hrs”
Summary of the method: (§2)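 KB-3 cells were electroporated with a UGT1A10 expression plasmid (140 V, 250 μF), co-transfected with GFP, and used 24 h later. At 80% confluence they received 8 μM or 3 μM compound, or 0.1% DMSO, for 24–72 h. Cells were fixed in ice-cold 70% ethanol, stained with PI/RNase for 30 min in the dark, and analysed by flow cytometry for DNA content; at least two experiments.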

[3] = biological target: T2, UDP-glucuronosyltransferase 1A10 (Homo sapiens, UniProt Q9HAW8); test: Drug metabolism in human KB3 cells overexpressing human UGT1A10 assessed as enzyme-mediated metabolites formation at 30 uM for 24 to 72 hrs by HPLC analysis; assay type: ADME, cell-based; details: kb3, 30 µM; summary of the method: as §1
T2 sequence (Q9HAW8 whole entry): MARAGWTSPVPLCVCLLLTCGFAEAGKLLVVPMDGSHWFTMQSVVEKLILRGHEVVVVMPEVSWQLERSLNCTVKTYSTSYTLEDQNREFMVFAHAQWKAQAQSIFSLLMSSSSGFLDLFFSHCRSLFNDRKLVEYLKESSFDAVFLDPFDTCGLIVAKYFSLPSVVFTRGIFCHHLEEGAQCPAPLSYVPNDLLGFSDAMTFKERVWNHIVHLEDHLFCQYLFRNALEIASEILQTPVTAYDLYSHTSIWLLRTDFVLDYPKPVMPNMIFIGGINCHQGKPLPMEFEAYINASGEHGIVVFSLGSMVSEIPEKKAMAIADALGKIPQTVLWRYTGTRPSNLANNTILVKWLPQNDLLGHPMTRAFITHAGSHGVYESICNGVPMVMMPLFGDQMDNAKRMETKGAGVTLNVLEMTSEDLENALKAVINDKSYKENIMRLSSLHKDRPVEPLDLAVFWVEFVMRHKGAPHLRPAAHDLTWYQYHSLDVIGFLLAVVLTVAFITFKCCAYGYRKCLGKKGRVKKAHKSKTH

[4] = Cell cycle arrest in human KB3 cells assessed as distribution at subG1 DNA content at 3 uM after 72 hrs by propidium iodide staining-based FACS flow cytometric analysis (reference value: 3.4%)
[5] = Cell cycle arrest in human KB3 cells assessed as distribution at M phase at 3 uM after 24 hrs by propidium iodide staining-based FACS flow cytometric analysis; assay type: functional
[6] = biological target: T2, UDP-glucuronosyltransferase 1A10; test: Drug metabolism in human KB3 cells overexpressing human UGT1A10 assessed as enzyme-mediated metabolites formation at 30 uM for 24 to 72 hrs by HPLC analysis and electrospray ionization-mass spectrometry; assay type: ADME, cell-based; details: kb3, 30 µM; summary of the method: as §1
[7] = Cell cycle arrest in human KB3 cells assessed as distribution at S phase at 3 uM after 24 hrs by propidium iodide staining-based FACS flow cytometric analysis; assay type: functional
[8] = Drug metabolism in human KB3 cells assessed as retention time at 30 uM for 24 to 72 hrs by HPLC analysis; assay type: ADME, cell-based; details: kb3, 30 µM; summary of the method: as §1
[9] = Cell cycle arrest in human KB3 cells overexpressing human UGT1A10 assessed as accumulation of cells with 4N DNA content at 3 uM after 24 to 72 hrs by propidium iodide staining-based FACS flow cytometric analysis; assay type: functional; summary of the method: as §2
[10] = Cytotoxicity against human KB3 cells expressing human UGT2B4 assessed as decrease in cell viability after 72 hrs by MTT assay; assay type: functional, cell-based; details: KB3, 72 h
Summary of the method: (§3)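 KB-3 cells electroporated with 5 μg plasmid (UGT1A10-pcDNA3.1, UGT2B4-pIRES or empty pcDNA3.1), cotransfected with GFP (140 V, 250 μF). Used 24 h later at 2000/well. Next day, drug up to 10 μM in 0.1% DMSO for 72 h. MTT read at 540 nm after 4 h. Triplicates, relative to vehicle. IC50 is 50% of control absorbance.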

[11] = Cytotoxicity against human KB3 cells assessed as decrease in cell viability after 72 hrs by MTT assay; assay type: functional, cell-based; details: KB3, 72 h
Summary of the method: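 KB-3 (HeLa variant) cells, untransfected, in DMEM with 10% FBS at 37 °C, 5% CO2, seeded 2000/well. Next day, drug added at concentrations up to 10 μM, final 0.1% DMSO; vehicle controls. MTT read at 540 nm after 4 h, following DMSO solubilisation. Triplicate points, relative to vehicle. IC50 is the concentration giving 50% of control absorbance. Repeated independently.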

[12] = Cytotoxicity against human KB3 cells expressing human UGT1A10 assessed as decrease in cell viability after 72 hrs by MTT assay; assay type: functional, cell-based; details: KB3, 72 h; summary of the method: as §3
[13] = Cytotoxicity against human KB3 cells expressing pcDNA3.1 assessed as decrease in cell viability after 72 hrs by MTT assay; assay type: functional, cell-based; details: KB3, 72 h; summary of the method: as §3
[14] = Cell cycle arrest in human KB3 cells assessed as distribution at G2 phase at 3 uM after 24 hrs by propidium iodide staining-based FACS flow cytometric analysis; assay type: functional
[15] = Cell cycle arrest in human KB3 cells assessed as distribution at subG1 DNA content at 8 uM after 72 hrs by propidium iodide staining-based FACS flow cytometric analysis (reference value: 3.4%); assay type: functional
[16] = Cell cycle arrest in human KB3 cells assessed as distribution at M phase at 8 uM after 48 to 72 hrs by propidium iodide staining-based FACS flow cytometric analysis; assay type: functional
[17] = Cell cycle arrest in human KB3 cells overexpressing human UGT1A10 assessed as accumulation of cells with 4N DNA content at 8 uM after 24 to 72 hrs by propidium iodide staining-based FACS flow cytometric analysis; assay type: functional; summary of the method: as §2
[18] = Cell cycle arrest in human KB3 cells assessed as distribution at G2/M phase at 8 uM after 24 hrs by propidium iodide staining-based FACS flow cytometric analysis; assay type: functional
[19] = Cell cycle arrest in human KB3 cells assessed as reduction of cells at G1 phase at 8 uM after 24 hrs by propidium iodide staining-based FACS flow cytometric analysis; assay type: functional
[20] = Cell cycle arrest in human KB3 cells overexpressing human UGT1A10 assessed as distribution at subG1 DNA content at 8 uM after 24 hrs by propidium iodide staining-based FACS flow cytometric analysis (reference value: 3.4%); assay type: functional; details: in the assay text read “72 hrs” for “24 hrs”; summary of the method: as §2
[21] = Cell cycle arrest in human KB3 cells assessed as distribution at G2 phase at 8 uM after 48 to 72 hrs by propidium iodide staining-based FACS flow cytometric analysis; assay type: functional
[22] = Cell cycle arrest in human KB3 cells assessed as distribution at S phase at 8 uM after 24 hrs by propidium iodide staining-based FACS flow cytometric analysis; assay type: functional

Compound | Drug metabolism [1] | Drug metabolism [3] | Drug metabolism [6] | Retention_time [8] [min] | IC50 [10] [nM] | IC50 [11] [nM] | IC50 [12] [nM] | IC50 [13] [nM] | other results
CCN(CC)CCNc1ccc2ncn3c4ccc(O)cc4c(=O)c1c23.Cl | metabolite_not_detected | metabolite_detected | metabolite_detected | 15 | 113 | 106 | 131 | 102 | Activity [2]: 22.4%; Activity [4]: 16.9%; Activity [5]: Active; Activity [7]: Active; Activity [9]: Active; Activity [14]: Active
CN(C)CCCNc1ccc2nnn3c4ccc(O)cc4c(=O)c1c23.Cl | metabolite_not_detected | metabolite_detected | metabolite_detected | 18 | 261 | 263 | 180 | 260 | Activity [15]: 18.7%; Activity [16]: Active; Activity [17]: Active; Activity [18]: Active; Activity [19]: Active; Activity [20]: 37.2%; Activity [21]: Active; Activity [22]: Active
